How the values were obtained:
female Wistar rats = assay: Acute oral toxicity; type: in vivo; conditions: 100 mg/kg, observed 48 h for mortality
Procedure, shortened: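 Female Wistar rats were fasted overnight, then given the test compound orally as a single 100 mg/kg dose. Animals were watched for signs of morbidity […].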

Vero cells = assay: In vitro cytotoxicity assay on Vero cells; type: cell-based, monkeys; conditions: 100 μM, 24 h, 3000 Vero cells/well
Procedure, shortened: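 Vero cells, about 3000 per well at 90% confluency, were exposed to the test compound at 100 μM for 24 h at 37°C in a CO2 incubator. The percentage of metabolically active cells was compared with untreated control to give cytotoxicity. Three independent runs were done.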

For `Cc1nc2ccccc2n1CC(=O)NN` [MBNHYD, 2-(2-methyl-1H-benzimidazol-1-yl) acetohydrazide], the toxicity in vivo (female Wistar rats) was “non-toxic” and the toxicity in vitro (Vero cells) was “non-toxic”.

For `Cc1nc2ccccc2n1CC(=O)NNc1ccccc1` [MBPHYD, 2-(2-methyl-1H-benzimidazol-1-yl)-N′-phenylacetohydrazide], the toxicity in vivo (female Wistar rats) was “non-toxic” and the toxicity in vitro (Vero cells) was “non-toxic”.
